Reference: ChEMBL document CHEMBL1150674, “Trypanocidal diarylheptanoids from Aframomum letestuianum” (J Nat Prod, 2003)
Converted amounts (≈) assume the structure as drawn.

How the values were obtained:
Assay type in all cases: functional, organism-based
[1] = tested on: Trypanosoma brucei brucei; assay: Antitrypanosomal activity against Trypanosoma brucei brucei Lab110 EATRO after 48 hrs
Procedure, shortened: (§1)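 Bloodstream-form trypanosomes were cultured in modified IMDM with 20% horse serum at 37 °C, in 24-well plates inoculated with 10^5 trypanosomes per well. Half the well volume was changed daily. Compounds were dissolved in DMSO, with a final DMSO concentration of at most 0.3%, and tested in duplicate at final concentrations of 0.1–100 µg/mL. Parasites were Coulter-counted at 48 h, and IC50 values were taken from semi-log plots. Each assay was run at least twice.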

[2] = tested on: Trypanosoma brucei rhodesiense; assay: Antitrypanosomal activity against Trypanosoma brucei rhodesiense KETRI 243 isolate after 48 hrs; procedure, shortened: as §1
[3] = tested on: Trypanosoma brucei rhodesiense; assay: Antitrypanosomal activity against Trypanosoma brucei rhodesiense KETRI 243 As 10-3 isolate after 48 hrs; procedure, shortened: as §1

Nc1nc(N)nc(Nc2ccc([As]3SCC(CO)S3)cc2)n1 (stereo unspecified) [MELARSOPROL]
IC50 [1]: 0.002 µg/mL | IC50 [2]: 0.0005 µg/mL | IC50 [3]: 0.005 µg/mL

COc1cc(/C=C/C(O)=C/C(=O)CCc2ccc(O)c(OC)c2)ccc1O [LETESTUIANIN B]
IC50 [1]: 67 µg/mL (≈ 181 µM) | IC50 [2]: > 100 µg/mL | IC50 [3]: > 100 µg/mL

COc1cc(CCC(=O)/C=C(O)/C=C/c2ccc(O)cc2)ccc1O [LETESTUIANIN A]
IC50 [1]: > 100 µg/mL

O=C(CCc1ccc(O)cc1)CC(=O)CCc1ccc(O)cc1 [LETESTUIANIN C]
IC50 [1]: 1.4 µg/mL (≈ 4.48 µM) | IC50 [2]: 2.3 µg/mL (≈ 7.36 µM) | IC50 [3]: 2.6 µg/mL (≈ 8.32 µM)

O=C(/C=C(O)/C=C/c1ccc(O)cc1)CCc1ccc(O)cc1
IC50 [1]: 2.6 µg/mL (≈ 8.38 µM) | IC50 [2]: 2.8 µg/mL (≈ 9.02 µM) | IC50 [3]: 1.3 µg/mL (≈ 4.19 µM)

N=C(N)c1ccc(OCCCCCOc2ccc(C(=N)N)cc2)cc1 [PENTAMIDINE]
IC50 [1]: 0.0006 µg/mL (≈ 0.00176 µM) | IC50 [2]: 0.0005 µg/mL (≈ 0.00147 µM) | IC50 [3]: 0.004 µg/mL (≈ 0.0117 µM)
